Source: article PMC6018888 (Drug Design, Development and Therapy, 2018)

System: healthy Japanese and non-Asian adult male subjects
Assay: Safety and tolerability assessment
Format: in vivo, human
Settings: for incidence of TEAEs: 10 mg dose level
Method in brief: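 Adverse events were assessed daily in all dosed subjects, graded by Rheumatology Common Toxicity Criteria v2.0, with relatedness judged by the investigator. Clinical laboratory samples were taken at screening, admission, days 2, 5, 7 and 13, and at follow-up. Supine vital signs and oral temperature were measured at set times. Physical examination and 12-lead ECG were done at screening and follow-up.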

[1] = Japanese subjects, pooled verinurad (n=24)
[2] = Non-Asian subjects, pooled verinurad (n=6)

CC(C)(Sc1ccncc1-c1ccc(C#N)c2ccccc12)C(=O)O [verinurad]
AE possibly related to study drug, severe severity/life-threatening [1]: 0 n (%) [events] | Any AE, severe severity/life-threatening [1]: 0 n (%) [events] | SAEs [1]: 0 n (%) [events] | incidence of TEAEs (Japanese subjects): 2 n | AE possibly related to study drug, moderate severity [2]: 0 n (%) [events] | AE possibly related to study drug, severe severity/life-threatening [2]: 0 n (%) [events] | Any AE, severe severity/life-threatening [2]: 0 n (%) [events] | SAEs [2]: 0 n (%) [events] | Subjects withdrawn due to AEs [2]: 0 n (%) [events] | serum chemistry, hematology, coagulation, urinalysis parameters (all subjects): No safety concerns were identified | vital signs, 12-lead electrocardiograms, physical examinations (all subjects): No clinically significant findings | deaths, serious AEs, significant AEs of interest (all subjects, during the study): No deaths, other serious AEs, or other significant AEs of interest were reported | tolerability (healthy male Japanese and non-Asian subjects, single and multiple once-daily doses 2.5 to 15 mg): well tolerated | incidence of TEAEs (non-Asian subjects): 2 n | serum creatinine elevation (one subject, 3 days after a single 2.5 mg dose, resolved by day 14): 1.5 × baseline | TEAE of moderate severity (one subject, day 13 following daily dosing with 10 mg, unlikely to be related): moderately severe muscle strain
